# Compound activity from PubChem BioAssay.
# NSD2 inh: blocks human histone methyltransferase NSD2; AID 743445; O96028; NSD2 peptide methylation, AlphaScreen, 120 min; 310,000 tested, 0.54% active; inhibition, % at 12.5 µM; in the data active means inhibition above about 50%
# SR-BI DiI inh: blocks mouse SR-BI lipid uptake from DiI-HDL; inhibition, % at 12.5 µM; Q61009; ldlA[mSR-BI] CHO cells, DiI-HDL uptake fluorescence, 3 h; AID 488896; 320,000 tested, 0.96% active;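 active means mean replicate inhibition of at least 70% and a set share of replicates each scoring 70 or more; inconclusive means meets just one of the two criteria; inactive means fails both criteria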;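 further: 0% = median of neutral control wells and 100% = median of positive control wells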
# Target sequence (Q61009 whole entry, looked up): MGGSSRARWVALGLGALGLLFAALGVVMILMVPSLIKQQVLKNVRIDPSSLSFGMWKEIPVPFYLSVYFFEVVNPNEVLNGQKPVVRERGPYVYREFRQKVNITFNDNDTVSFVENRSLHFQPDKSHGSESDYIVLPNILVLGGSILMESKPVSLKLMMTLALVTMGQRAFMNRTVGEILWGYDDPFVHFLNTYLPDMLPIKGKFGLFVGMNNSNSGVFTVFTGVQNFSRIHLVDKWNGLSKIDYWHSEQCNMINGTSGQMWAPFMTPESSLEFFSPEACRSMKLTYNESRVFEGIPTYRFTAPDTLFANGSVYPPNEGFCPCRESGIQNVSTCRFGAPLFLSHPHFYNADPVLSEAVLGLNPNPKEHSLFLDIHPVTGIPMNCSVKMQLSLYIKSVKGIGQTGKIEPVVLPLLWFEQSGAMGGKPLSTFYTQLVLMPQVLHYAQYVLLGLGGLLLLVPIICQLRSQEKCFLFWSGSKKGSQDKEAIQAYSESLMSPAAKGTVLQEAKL
# XiGFP reactiv: activators of X-chromosome reactivation in mouse fibroblasts; XiGFP mouse fibroblasts, % GFP-positive cells imaging, 3 d; cells co-treated with 5-aza-dC sensitizer; scaled so ellipticine positive control = 100%; activation, % at 7.58 µM; 360,000 tested, 0.055% active;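 active means mean normalized replicate activation at least 10% and every replicate at or above 10%; inconclusive means only one of the two criteria met; inactive means mean below 10% and not all replicates reach 10%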;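 further: 0% = median of on-plate neutral control wells and 100% = ellipticine 6 µM median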
#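 Material: XiGFP fibroblasts, SV40-immortalized. Buffer or medium: DMEM plus 5-aza-dC sensitizer. Compound: single concentration per compound, delivered by pin transfer. Times: 3 days compound exposure. Controls: ellipticine 6 µM.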
# SR-BI DiI-HDL act: SR-BI HDL lipid transfer activation | CHO ldlA[mSR-BI] cells, DiI-HDL uptake fluorescence, 3 h; 100 = double the neutral-control signal | activation, % at 12.5 µM | 320,000 tested, 0.096% active;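 active means mean replicate activation of at least 60% and every replicate at or above 60%; inconclusive means mean or all-replicate condition met, but not both; inactive means mean below 60% and not all replicates reaching 60%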;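 further: 0% = median plate neutral-control signal and 100% = twice that signal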
#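 System: CHO ldlA[mSR-BI] cells / Medium: HEPES-buffered (25 mM, pH 7.4) F12 plus 0.5% BSA / Probe or stimulus: labelled HDL, 10 µg/mL / Doses: single compound concentration, delivered by pin transfer / Schedule: 3 h, 37 °C / Measured by: DiI fluorescence, bottom read / Measure: cell-associated DiI fluorescence as measure of HDL uptake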
# ARNT TACC3 PPI: disrupts binding between human ARNT and TACC3; Q9Y6A5; AlphaScreen His-ARNT PAS-B/GST-TACC3 binding, luminescence; TACC3 fragment carries E629A point mutation; inhibition, % at 9.99 µM; 390,000 tested, 0.66% active;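 active means mean inhibition of replicates at least 50% and at least half of replicates each reaching 50%; inconclusive means half or more replicates reach 50% but mean below 50%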;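 further: 0% = complete ARNT plus TACC3 wells and 100% = ARNT alone without TACC3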
# HGIII-sPLA2 inh: Blocks human group III sPLA2 activity. 370,000 tested, 0.56% active. AID 743126. inhibition, % at 12.2 µM. QFRET BODIPY PC-A2 liposome hydrolysis, fluorescence. Q9NZ20;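 active means inhibition above mean plus 3 SD of compounds lying within the high and low control bounds, cut at about 19% in these data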;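 further: 0% = median of test compound wells and 100% = no enzyme DMSO wells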
# AlphaScreen ctr: interferes with AlphaScreen signal, flagging false ARNT-TACC3 hits | shares compounds with ARNT TACC3 PPI | AC50, µM (highest dose often 68 µM), for inactives: top-dose activity change, negative = signal decrease | His-ARNT PASB-GST AlphaScreen artifact counter-screen, luminescence | 1,200 tested, 50% active;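 active means every separate test run was called active for a drop in luminescence, with AC50 within twice the top valid dose, actives reach about 71 µM in these data; inconclusive means the separate test runs disagree in their calls; inactive means all runs inactive, including signal change in the wrong direction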
# hGIII sPLA2 conf: human GIII-sPLA2 inhibition, confirmation. shares compounds with HGIII-sPLA2 inh. recombinant hGIII-sPLA2, BODIPY PC-A2 QFRET fluorescence. inhibition, % at 12.2 µM. 2,000 tested, 34% active. AID 743280;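 active means mean inhibition across triplicates above the hit cutoff set in the earlier primary screen, cut at about 19% in these data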;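 further: 0% = enzyme with DMSO and 100% = DMSO wells lacking enzyme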
# 535nm interf: optically interferes with 535nm fluorescence in sPLA2 counter-screen; shares compounds with HGIII-sPLA2 inh; BODIPY FL product fluorescence interference, QFRET; inhibition, % at 12.2 µM; 2,000 tested, 8.5% active; AID 743282;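 active means average inhibition above the solvent-only control mean plus 3 SD, cut at about 6% in these data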;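 further: 0% = DMSO with substrate plus product and 100% = DMSO with substrate alone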
# 535nm interf DR: counter-screen for HGIII-sPLA2 inhibitors: 535nm fluorescence interference, dose response | 240 tested, under 10 active | shares compounds with HGIII-sPLA2 inh | BODIPY FL product fluorescence interference, cell-free | IC50, µM;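 active means IC50 at or below 10 µM; inactive means IC50 above 10 µM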
# Alpha artifact: interferes with AlphaScreen signal, flagging NSD2 false positives. shares compounds with NSD2 inh. AlphaScreen artifact counterscreen, preloaded methylated H4 peptide. AC35, µM (top dose mostly 10 µM), inactives show at the top dose activity change, negative = signal loss. 1,500 tested, 9.4% active. AID 1053174; call rule not given here
# Numbers without * were called inactive; ? = inconclusive; / = not tested or not shown. A selection: hits, their analogues and other compounds. The true share with any hit is near 2%.
SMILES,NSD2 inh,SR-BI DiI inh,XiGFP reactiv,SR-BI DiI-HDL act,ARNT TACC3 PPI,HGIII-sPLA2 inh,hGIII sPLA2 conf,535nm interf,others
COCC(=O)N1CCN(C(=O)C(=O)c2cccc(C(F)(F)F)c2)CC1,/,/,0,/,/,23*,1,-2,
COc1cccc(S(=O)(=O)Nc2ccc3c(c2)OC[C@H](C)N(Cc2ccccc2F)C[C@@H](C)[C@H](OC)CN(C)C3=O)c1,/,/,0,/,/,/,/,/,
CCOC(=O)CC(NC(=O)c1cc2cccc(OC)c2oc1=O)c1cccc([N+](=O)[O-])c1 (configuration not stated),2,8,0,-8,3,3,/,/,
COc1ccc(NC(=O)CCn2c(=O)c3cccn3c3ccccc32)cc1,29,52,0,-52,1,-10,/,/,
COCCNC(=O)C1(C)CCN(Cc2csc(-c3ccc(Cl)cc3)n2)C1 (configuration not stated),-1,/,0,/,/,-4,/,/,
CCOc1ccc(CSC(=N)N)cc1Cl,-1,-1,0,1,3,26*,8,-8,
COC(=O)[C@@H](NC(=O)NCc1cccs1)C(C)C,-6,-14,/,14,-4,-2,/,/,
O=C(COc1ccccc1O)NCCN1CCOCC1,52*,/,0,/,30,20*,12,-2,Alpha artifact=2%
C/C(CC(=O)Nc1ccc(N(C)C)cc1)=N\NC(=O)c1cnccn1,1,-25,0,25,/,6,/,/,
Nc1nnc2c(n1)CCCC2,58*,-19,/,19,55*,-1,/,/,AlphaScreen ctr=-10%;Alpha artifact=7%
Cc1ccc2nc(-c3cccc(Cl)c3)c(Cc3cccc(F)c3)n2c1,/,/,0,/,/,11,/,/,
Cc1onc(-c2ccccc2)c1C(=O)NNC(=S)NC(=O)c1ccc2c(c1)OCO2,0,-13,0,13,15,27*,43*,-11,535nm interf DR=>122
CCN(CC)c1ccc(C(=C2C=CC(=[N+](CC)CC)C=C2)c2ccc(N(CC)CC)cc2)cc1,154*,89*,0,-89,50*,60*,61*,-15,AlphaScreen ctr=0.7µM*;535nm interf DR=>122;Alpha artifact=0.43µM*
CS(=O)(=O)Nc1cccc(NC(=O)c2ccc(-n3ccnc3)c3ccoc23)c1,23,/,0,/,/,-6,/,/,
CN1CCN(S(=O)(=O)c2cccc([N+](=O)[O-])c2)CC1,-2,-11,/,11,-3,/,/,/,
COC(=O)c1cc(NC(C)=O)ccc1N1CCOCC1,-2,10,0,-10,3,3,/,/,
CCCCn1c(C23CC4CC(CC(C4)C2)C3)n[nH]c1=S,2,19,0,-19,1,25*,44*,4,535nm interf DR=>122
CCc1ccc2cccc3c2c1N=CN3C,112*,-10,0,10,36,22*,22*,4,Alpha artifact=0%
O=C(NNc1nc2ccc(Cl)cc2s1)c1cc(-c2cccs2)nc2ccccc12,/,89*,0,-89,9,28*,35*,13*,
